Source: ChEMBL document CHEMBL3272325, “Structure-activity relationships of dimeric Catharanthus alkaloids. 1. Deacetylvinblastine amide (vindesine) sulfate” (J Med Chem, 1978)

Experiments:
B16 [1] = experiment: Antitumor activity against mouse B16 cells allografted in B6D2F1 mouse assessed as increase in life span at 0.648 mg/kg/day, ip administered on day 1, 5 and 9 measured for 56 days relative to untreated control; assay type: functional; details: route intraperitoneal
Outline: (§1)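 Male B6D2F1 mice implanted ip on day 0 with 0.25 mL of a 20% (w/v) B16 melanoma brei. Alkaloid sulfate salts given ip on days 1, 5, 9 or on days 5, 9, 13, groups of 10, against 30 untreated controls. Read-outs: median survival time with range of individual deaths, and percent increase in life span, with survivors counted on day 56.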

Rhesus monkey = experiment: Neurotoxicity in iv dosed monkey assessed as peripheral neuropathy; assay type: toxicity, organism-based, Macaca mulatta; details: in vivo
[2] = Toxicity in ip dosed mouse allografted with mouse P1534(J) cells administered from day 1 to day 9; assay type: organism-based; details: in vivo, read-out: MNTD
Outline: (§2)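 P1534(J) leukemia implanted subcutaneously in mice. Sulfate salts given ip daily on days 1-9. Read-out was percent inhibition of tumor growth relative to untreated controls. The highest nontoxic dose was recorded.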

B16 [3] = experiment: Antitumor activity against mouse B16 cells allografted in C57Bl/6 mouse assessed as increase in life span at 0.9 mg/kg/day, ip administered on day 5, 9 and 13 measured for 61 days relative to control; assay type: functional; details: route intraperitoneal
Outline: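 C57BL/6 mice implanted ip with 0.5 mL of B16 melanoma brei. Alkaloid sulfate salts given ip on days 1, 5, 9 or on days 5, 9, 13. Percent increase in life span measured against controls; experiment ended at 61 days.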

[4] = test system: Friend murine leukemia virus; experiment: Antimicrobial activity against Friend leukemia virus infected in mouse assessed as inhibition of spleen enlargement at 0.25 mg/kg/day, iv for 10 days relative to untreated control; assay type: functional; details: 240 h
Outline: (§3)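 DBA/2 mice bearing Friend leukemia virus were dosed iv for 10 days. Spleen enlargement was compared with untreated controls.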

P388 [5] = experiment: Antitumor activity against mouse P388 cells allografted in mouse assessed as increase in life span at 0.9 mg/kg/day, ip administered from day 1 to day 9 relative to untreated control; assay type: functional; details: route intraperitoneal
Outline: (§4)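 P388 ascites implanted ip in mice, 10 animals per group. Sulfate salts given ip either daily on days 1-9 or as a single dose on day 1. Median life span was calculated using all deaths and survivors. Percent increase in life span was taken over untreated controls. The highest nontoxic dose was noted.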

[6] = Antitumor activity against mouse P1534(J) cells allografted in mouse assessed as tumor growth inhibition at 0.25 mg/kg/day, ip administered from day 1 to day 9 relative to unreated control; assay type: functional; details: P1534J, route intraperitoneal, read-out: TGI
Outline: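 P1534(J) leukemia implanted subcutaneously in mice; sulfate salts given ip on days 1-9. Read-out is percent inhibition of tumor growth versus untreated controls.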

P388 [7] = experiment: Antitumor activity against mouse P388 cells allografted in mouse assessed as increase in life span at 0.4 mg/kg/day, ip administered from day 1 to day 9 relative to untreated control; assay type: functional; details: route intraperitoneal; outline: as §4
P388 [8] = experiment: Antitumor activity against mouse P388 cells allografted in mouse assessed as increase in life span at 1.8 mg/kg/day, ip after 1 day; assay type: functional; details: 24 h, route intraperitoneal; outline: as §4
B16 [9] = experiment: Antitumor activity against mouse B16 cells allografted in B6D2F1 mouse assessed as increase in life span at 3 mg/kg/day, ip administered on day 1, 5 and 9 measured for 56 days relative to untreated control; assay type: functional; details: route intraperitoneal; outline: as §1
B16 [10] = experiment: Antitumor activity against mouse B16 cells allografted in B6D2F1 mouse assessed as mean survival time at 1.8 mg/kg/day, ip administered on day 1, 5 and 9 (reference value: 20.0 days); assay type: functional; details: route intraperitoneal; outline: as §1
[11] = Toxicity in ip dosed mouse allografted with mouse p388 cells after 1 day; assay type: organism-based; details: in vivo, read-out: MNTD; outline: as §4
B16 [12] = experiment: Antitumor activity against mouse B16 cells allografted in B6D2F1 mouse assessed as increase in life span at 1.08 mg/kg/day, ip administered on day 5, 9 and 13 measured for 56 days relative to untreated control; assay type: functional; details: route intraperitoneal; outline: as §1
B16 [13] = experiment: Antitumor activity against mouse B16 cells allografted in B6D2F1 mouse assessed as mean survival time at 0.389 mg/kg/day, ip administered on day 1, 5 and 9 (reference value: 20.0 days); assay type: functional; details: route intraperitoneal; outline: as §1
P388 [14] = experiment: Antitumor activity against mouse P388 cells allografted in mouse assessed as increase in life span at 0.10 mg/kg/day, ip administered from day 1 to day 9 relative to untreated control; assay type: functional; details: route intraperitoneal; outline: as §4
B16 [15] = experiment: Antitumor activity against mouse B16 cells allografted in B6D2F1 mouse assessed as mean survival time at 0.648 mg/kg/day, ip administered on day 1, 5 and 9 (reference value: 20.0 days); assay type: functional; details: route intraperitoneal; outline: as §1
P388 [16] = experiment: Antitumor activity against mouse P388 cells allografted in mouse assessed as increase in life span at 0.6 mg/kg/day, ip administered from day 1 to day 9 relative to untreated control; assay type: functional; details: route intraperitoneal; outline: as §4
[17] = test system: Friend murine leukemia virus; experiment: Antimicrobial activity against Friend leukemia virus infected in mouse assessed as inhibition of spleen enlargement at 0.2 mg/kg/day, iv for 10 days relative to untreated control; assay type: functional; details: 240 h; outline: as §3
P388 [18] = experiment: Antitumor activity against mouse P388 cells allografted in mouse assessed as increase in life span at 9 mg/kg/day, ip after 1 day; assay type: functional; details: 24 h, route intraperitoneal; outline: as §4
P388 [19] = experiment: Antitumor activity against mouse P388 cells allografted in mouse assessed as increase in life span at 13.5 mg/kg/day, ip after 1 day; assay type: functional; details: 24 h, route intraperitoneal
Homo sapiens = experiment: Neurotoxicity in human assessed as neutropenia at 3 to 4 mg/m'2, iv once weekly dosed through push technique; assay type: toxicity, organism-based; details: in vivo
B16 [20] = experiment: Antitumor activity against mouse B16 cells allografted in B6D2F1 mouse assessed as mean survival time at 0.389 mg/kg/day, ip administered on day 5, 9 and 13 (reference value: 20.0 days); assay type: functional; details: route intraperitoneal; outline: as §1
B16 [21] = experiment: Antitumor activity against mouse B16 cells allografted in B6D2F1 mouse assessed as increase in life span at 1.8 mg/kg/day, ip administered on day 1, 5 and 9 measured for 56 days relative to untreated control; assay type: functional; details: route intraperitoneal; outline: as §1
B16 [22] = experiment: Antitumor activity against mouse B16 cells allografted in C57Bl/6 mouse assessed as mean survival time at 0.9 mg/kg/day, ip administered on day 5, 9 and 13 (reference value: 21.5 days); details: route intraperitoneal
P388 [23] = experiment: Antitumor activity against mouse P388 cells allografted in mouse assessed as increase in life span at 0.27 mg/kg/day, ip administered from day 1 to day 9 relative to untreated control; assay type: functional; details: route intraperitoneal; outline: as §4
B16 [24] = experiment: Antitumor activity against mouse B16 cells allografted in B6D2F1 mouse assessed as increase in life span at 3 mg/kg/day, ip administered on day 5, 9 and 13 measured for 56 days relative to untreated control; assay type: functional; details: route intraperitoneal; outline: as §1
B16 [25] = experiment: Antitumor activity against mouse B16 cells allografted in B6D2F1 mouse assessed as mean survival time at 3 mg/kg/day, ip administered on day 1, 5 and 9 (reference value: 20.0 days); assay type: functional; details: route intraperitoneal; outline: as §1
[26] = Antitumor activity against mouse P1534(J) cells allografted in mouse assessed as tumor growth inhibition at 0.2 mg/kg/day, ip administered from day 1 to day 9 relative to unreated control; assay type: functional; details: P1534J, route intraperitoneal, read-out: TGI; outline: as §2
[27] = Toxicity in ip dosed mouse allografted with mouse p388 cells administered from day 1 to day 9; assay type: organism-based; details: in vivo, read-out: MNTD; outline: as §4

In the case of `CC[C@]1(O)C[C@@H]2CN(CCc3c([nH]c4ccccc34)[C@@](C(=O)OC)(c3cc4c(cc3OC)N(C)[C@H]3[C@@](O)(C(N)=O)[C@H](O)[C@]5(CC)C=CCN6CC[C@]43[C@@H]65)C2)C1.O=S(=O)(O)O` [VINDESINE SULFATE], the ILS at 0.648 mg/kg/day (B16 [1]) is reported as 75%, the Activity (Rhesus monkey) is reported as “Non-toxic” and the MTD [2] is reported as 0.25 mg/kg/day. The ILS at 0.9 mg/kg/day (B16 [3]) was 78%, the inhibition in vivo at 0.25 mg/kg/day [4] was 90% and the ILS at 0.9 mg/kg/day (P388 [5]) was 177%. It also gave an inhibition in vivo at 0.25 mg/kg/day [6] of 100%, an ILS at 0.4 mg/kg/day (P388 [7]) of 172% and an ILS at 1.8 mg/kg/day (P388 [8]) of 54%. The ILS at 3 mg/kg/day (B16 [9]) was 138%, the MST (B16 [10]) was 48.5 days and the MTD at 24 h [11] was 13.5 mg/kg/day. It also gave an ILS at 1.08 mg/kg/day (B16 [12]) of 58%, an MST (B16 [13]) of 37 days and an ILS at 0.1 mg/kg/day (P388 [14]) of 109%. For the same compound, the MST (B16 [15]) was 35 days, the ILS at 0.6 mg/kg/day (P388 [16]) was 213% and the inhibition in vivo at 0.2 mg/kg/day [17] was 80%. For the same compound, the ILS at 9 mg/kg/day (P388 [18]) was 190%, the ILS at 13.5 mg/kg/day (P388 [19]) was 231% and the Activity (Homo sapiens) was “Toxic”. The MST (B16 [20]) was 25 days, the ILS at 1.8 mg/kg/day (B16 [21]) was 142% and the MST (B16 [22]) was 38.3 days. The ILS at 0.27 mg/kg/day (P388 [23]) was 172%, the ILS at 3 mg/kg/day (B16 [24]) was 48% and the MST (B16 [25]) was 47.5 days. The inhibition in vivo at 0.2 mg/kg/day [26] was 74% and the MTD [27] was 0.9 mg/kg/day.
